Assay results of several laboratories.
Compare with care: the assays were run in different laboratories.
Adora1: Adenosine receptor A1 (Adora1, Rattus norvegicus, UniProt P25099)
HRH1: Histamine H1 receptor (HRH1, Homo sapiens, UniProt P35367)

With `CCCCN1CCCn2c1nc1c2c(=O)n(C)c(=O)n1C` the Ki was 4.32 µM (Adora1; ligand displacement; radioligand; cell membranes).
With `CC(C)[C@@H](CC[C@@H](C)[C@H]1CC[C@H]2[C@@H]3[C@H](O)C[C@H]4C[C@@H](NCCCNCCCCNCCCN)CC[C@]4(C)[C@H]3CC[C@]12C)OS(=O)(=O)O` the Ki was 6 µM (Tyrosine-protein phosphatase non-receptor type 2 (PTPN2, Homo sapiens, UniProt P17706); enzyme activity; inhibitor).
With `CCn1c(-c2nc3cc(C(=O)N4CCC[C@@H](N)C4)cc(OC)c3n2C)cc2cccnc21` the Ki was 16 µM (Protein-arginine deiminase type-4 (PADI4, Homo sapiens, UniProt Q9UM07); enzyme activity; inhibitor).
The Ki of `O=C(CCNC(=S)NCCCC[C@H](NS(=O)(=O)c1cccc(F)c1)C(=O)N[C@@H](Cc1c[nH]c2ccccc12)C(=O)NC1CCC1)NO` is reported as 3.2 µM (NAD-dependent protein deacylase sirtuin-5, mitochondrial (SIRT5, Homo sapiens, UniProt Q9NXA8); enzyme activity; inhibitor).
For `Nc1nc2ncc(CNc3ccc(C(=O)N[C@@H](CCC(=O)O)C(=O)O)cc3)nc2c(=O)[nH]1`, the Ki was 0.59 µM (Proton-coupled folate transporter (Homo sapiens, UniProt Q96NT5); transporter uptake; inhibitor; radiometric; pH 5.5).
`C#CCN1CCCn2c1nc1c2c(=O)n(C)c(=O)n1C` has a Ki of at least 25 µM (Adora1; ligand displacement; radioligand; cell membranes).
`CN(C)c1ccc(/C=C2\CCc3cc(OCc4ccc(OCCCN5CCCCC5)cc4)ccc3C2=O)cc1` gave a Ki of 1.77 µM (HRH1; ligand displacement; radioligand; cell membranes).
`CN1CCC(C2c3ccccc3C=Cc3ccccc32)CC1` gave a Ki of 0.000501 µM (HRH1; cell-free assay; radioligand).
`CCN1CCCn2c1nc1c2c(=O)n(C)c(=O)n1C` has a Ki of at least 25 µM (Adora1; ligand displacement; radioligand; cell membranes).
For `O=C(O)c1cc(O)c2c(c1)C(=O)c1cc(O)cc(O)c1C2=O`, the Ki was 29.1 µM (Amine oxidase [flavin-containing] B (MAOB, Homo sapiens, UniProt P27338); enzyme activity; inhibitor).
`CCCCN1CCC(COC(=O)c2ccc(N)c(OCF)c2)CC1` has a Ki of over 10 µM (Muscarinic acetylcholine receptor M4 (CHRM4, Homo sapiens, UniProt P08173); cell-free assay; radioligand).
The Ki of `CN(C)c1ccc(/C=C/C=C2\CCc3ccc(OCCCN4CCCCC4)cc3C2=O)cc1` is reported as 1.97 µM (HRH1; ligand displacement; radioligand; cell membranes).
`CCCCCCN1CCCn2c1nc1c2c(=O)n(C)c(=O)n1C` has a Ki of 2.87 µM (Adora1; ligand displacement; radioligand; cell membranes).
